Screening results as filed in PubChem BioAssay.
GASC1 inh: KDM4C (human) demethylase inhibition; Q9H3R0; GST-KDM4C 2-372, H3K9me3 peptide, LANCE TR-FRET; inhibition, % at 12.5 µM; 96,000 tested, 0.15% active; AID 720574;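 active = mean replicate inhibition above about 25%, with at least 55% of replicates also reaching it, limit read from the data, passing the limit was not always enough; inconclusive = only one of those two conditions met; inactive = neither condition met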
Target sequence (Q9H3R0 2-372 limits assumed): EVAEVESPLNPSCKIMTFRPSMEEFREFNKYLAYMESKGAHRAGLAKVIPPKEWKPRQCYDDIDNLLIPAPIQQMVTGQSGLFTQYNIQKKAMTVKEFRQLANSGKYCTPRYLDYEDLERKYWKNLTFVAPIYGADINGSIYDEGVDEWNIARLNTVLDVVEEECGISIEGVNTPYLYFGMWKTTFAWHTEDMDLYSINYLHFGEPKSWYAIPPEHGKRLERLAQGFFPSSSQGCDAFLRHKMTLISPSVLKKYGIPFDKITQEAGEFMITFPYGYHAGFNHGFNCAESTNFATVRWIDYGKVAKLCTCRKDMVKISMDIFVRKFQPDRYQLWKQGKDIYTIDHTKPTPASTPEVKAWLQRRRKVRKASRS
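System – N-terminal GST-fused human GASC-1 (KDM4C) fragment, residues 2-372 · Input – enzyme final amount 10 nM · Technique – LANCE TR-FRET, Eu antibody, ULight-streptavidin, EDTA, ex 340 nm, em 618/671 nm · Medium – HEPES buffer, pH 7.5, plus ascorbate · Incubation – enzyme reaction 30 min, then detection 60 min, both room temperature · Reagent – H3K9me3 peptide with Fe(II)/2OG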
T cruzi growth-1: blocks T. cruzi growth in NIH3T3 culture; T. cruzi beta-gal in NIH3T3, GalScreen luminescence, 90 h; inhibition, % at 8.34 µM; 77,000 tested, 5.9% active; AID 624255;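 active = mean inhibition above about 93%, with at least 55% of replicates each passing it, limit read from the data, passing the limit was not always enough; inconclusive = only one of those two conditions holds; inactive = neither condition holds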
Pf Dd2 inh: inhibitors of Plasmodium falciparum Dd2 growth; 94,000 tested, 2.3% active; activity change, % at 10 µM; P. falciparum Dd2 growth, SYBR Green, 72 h; stronger effect = lower value; in the data active = activity change below about -80%; inconclusive = no clear call, values can overlap the other calls
IDH1 mut inh: blocks human IDH1 R132H reductase activity; 70,000 tested, 0.18% active; diaphorase/resazurin fluorescence, 60 min; inhibition, % at 10 µM; AID 624101; in the data active = inhibition above about 34%; inconclusive = no clear call, values can overlap the other calls; inactive = below about 11%;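 also: 0% = DMSO and 100% = no enzyme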
T cruzi growth-2: blocks T. cruzi growth in NIH3T3 host cells. inhibition, % at 8.35 µM. AID 651739. 5,600 tested, 72% active. shares compounds with T cruzi growth-1. T. cruzi beta-gal in NIH3T3, GalScreen luminescence, 90 h;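 active = mean replicate inhibition above about 95% and at least 55% of replicates individually reaching it, limit read from the data; inconclusive = only one of the two criteria is met; inactive = neither criterion is met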
T cruzi growth-3: inhibitors of T. cruzi proliferation; shares compounds with T cruzi growth-1; T. cruzi beta-gal in NIH3T3, GalScreen luminescence, 90 h; inhibition, % at 2.09 µM; 5,600 tested, 21% active; AID 651740;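 active = mean inhibition above about 95%, with at least 55% of replicates also reaching it, limit read from the data; inconclusive = meets just one of the two conditions; inactive = meets neither condition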;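 also: plate controls were neutral control median for no effect and positive control median for full effect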
NIH3T3 tox: cytotoxicity in mouse NIH/3T3 fibroblasts; shares compounds with T cruzi growth-1; NIH/3T3 viability, CellTiter-Glo ATP luminescence, 90 h; cytotoxicity (signal decrease), % at 8.35 µM; 5,600 tested, 14% active; AID 651742;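 active = mean signal decrease across replicates above about 35% based on untreated-well scatter, with enough replicates individually passing, limit read from the data; inconclusive = no rule stated though some were filed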;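 also: 0% = median of neutral control wells and 100% = median of positive control wells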
NIH3T3 tox 2: kills mouse NIH/3T3 fibroblasts. shares compounds with T cruzi growth-1. NIH/3T3 viability, CellTiter-Glo ATP luminescence, 90 h. inhibition, % at 24.9 µM. 5,600 tested, 56% active. AID 651744;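 active = mean loss of cell viability signal at or above a set limit, and enough replicates individually reaching it; inconclusive = meets only the mean limit or only the replicate share; inactive = meets neither condition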;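 also: 0% = median of neutral control wells and 100% = median of positive control wells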
* marks the source's active call; other numbers are inactive results; ? = inconclusive; . = not tested or not shown. Only some compounds are listed: those with a hit (about 5.8% of all), similar ones and a draw of the others.

SMILES	GASC1 inh	T cruzi growth-1	Pf Dd2 inh	IDH1 mut inh	T cruzi growth-2	T cruzi growth-3	NIH3T3 tox	NIH3T3 tox 2
C[C@@H]1CN([C@H](C)CO)S(=O)(=O)c2ccc(C#CC(C)(C)O)cc2O[C@H]1CN(C)Cc1ccccc1	.	74.6	-23.3	.	.	.	.	.
O=C(NC1CCCC1)N1CCCCN2[C@H](CO)[C@H](c3ccc(-c4cncnc4)cc3)[C@@H]2C1	0.6	101.9*	-10.1	.	19.9	0.3	11.0	9.8
O=C(NC1CCCC1)N1CCCCN2[C@H](CO)[C@@H](c3ccc(-c4ccccc4)cc3)[C@H]2C1	-2.6	61.2	0.9	.	.	.	.	.
Cc1ccc(S(=O)(=O)Nc2ccc3c(c2)C(=O)N([C@H](C)CO)C[C@@H](C)[C@H](CN(C)C(=O)Nc2ccc(C(F)(F)F)cc2)OCCCC[C@@H](C)O3)cc1	-0.7	76.8	-31.5	-1.5	.	.	.	.
O=C(NCCN1CCCC1)[C@H]1[C@H](CO)[C@H]2Cn3c(cccc3=O)[C@@H]1N2C(=O)c1ccccc1	0.5	95.9*	.	.	-7.0	-24.9	-8.8	-20.5
C[C@@H]1CN([C@@H](C)CO)C(=O)c2cc(NS(=O)(=O)c3ccc(Cl)cc3)ccc2O[C@@H](C)CCCCO[C@@H]1CN(C)S(=O)(=O)c1ccccc1	0.6	82.7	-65.2	0.9	.	.	.	.
C[C@@H]1CN([C@@H](C)CO)C(=O)c2cc(NC(=O)C3CCCCC3)ccc2O[C@@H]1CN(C)Cc1ccc(Cl)c(Cl)c1	1.1	?	1.4	1.5	103.0*	94.5	11.7	39.3*
Cc1cccc(NC(=O)CSc2nnc(-c3cccs3)n2-c2ccccc2)c1	.	.	.	-0.2	.	.	.	.
COc1cccc(-c2cnc3c(c2)C(=O)N([C@H](C)CO)C[C@H](C)[C@H](CN(C)Cc2cccc(C)c2)O3)c1	-2.5	95.6*	-12.5	-0.7	90.5	17.4	9.4	?
COCC1OC(OC(C)(C)C2CCC3(C)C(O2)C(O)CC2(C)/C(=C4\CCC(O)C(C)(CCC(O)C(C)(C)O)C4)CCC23)C(NC(C)=O)C(O)C1O (configuration not stated)	.	.	.	3.2	.	.	.	.
O=S(=O)(Cc1noc(-c2ccc(OC(F)(F)F)cc2)n1)Cc1ccco1	.	.	.	0.8	.	.	.	.
OC[C@H]1[C@H](c2ccc(/C=C/c3ccccc3)cc2)[C@@H]2CN(Cc3cccnc3)CCCCN12	-0.9	103.5*	-70.8	.	107.7*	65.4	0.0	104.1*
COc1cccc(NC(=O)N2[C@H](CO)[C@H](c3ccccc3)[C@@H]2CNC(C)C)c1	-0.5	114.9*	-28.1	.	90.8	27.2	1.0	-6.1
O=C(c1ccccn1)N1CC[C@@H]2[C@@H](CO)Nc3ccc(-c4ccccc4)cc3[C@@H]21	0.4	104.9*	-32.3	.	101.2*	86.1	-18.1	-14.1
C[C@@H]1CN([C@@H](C)CO)C(=O)c2cc(NC(=O)Nc3ccc(C(F)(F)F)cc3)ccc2O[C@@H](C)CCCCO[C@H]1CN(C)CC1CCCCC1	.	88.0	-60.3	.	.	.	.	.
C[C@@H]1CCCCO[C@H](CN(C)C(=O)c2ccccc2)[C@@H](C)CN([C@H](C)CO)C(=O)c2cc(NC(=O)Nc3ccc4c(c3)OCO4)ccc2O1	-1.9	23.2	5.7	.	.	.	.	.
C[C@H]1CN([C@@H](C)CO)S(=O)(=O)c2ccc(C3=CCCC3)cc2O[C@@H]1CN(C)C(=O)Nc1ccc2c(c1)OCO2	6.1	109.0*	-52.5	-0.2	95.9*	53.1	9.4	27.5*
CCCC#Cc1ccc([C@@H]2[C@@H](C#N)N(C(=O)C3CCOCC3)[C@H]2CO)cc1	-1.1	63.1	-23.3	.	.	.	.	.
C[C@H](O)C#Cc1ccc2c(c1)O[C@@H](CN(C)Cc1ccncc1)[C@H](C)CN([C@H](C)CO)S2(=O)=O	0.9	113.1*	-42.1	1.3	99.5*	72.5	29.8	38.9*
O=C(C[C@@H]1CC[C@H]2[C@@H](COC[C@@H](O)CN2C(=O)Nc2cccc(Cl)c2)O1)N1CCCCC1	-2.2	95.4*	-6.4	.	64.2	16.4	-2.2	15.3
CO[C@H]1CN(C)C(=O)c2cc(NC(=O)c3nc4ccccc4s3)ccc2OC[C@H](C)NC[C@H]1C	-3.3	-52.3	-54.0	-0.3	.	.	.	.
